# ChEMBL document CHEMBL2086249, “Use of small-molecule crystal structures to address solubility in a novel series of G protein coupled receptor 119 agonists: optimization of a lead and in vivo evaluation” (J Med Chem, 2012)
# Legend:
# physchem = conditions: pH 7.4
# [1] = Cmax in Han Wistar rat at 100 mg/kg; assay type: ADME, organism-based; parameters: dose 100 mg/kg; conditions: in vivo
# [2] = AUC (0 to 24 hrs) in Beagle dog at 50 mg/kg; assay type: ADME, organism-based, Canis lupus familiaris; parameters: time < 24 hr, dose 50 mg/kg; conditions: plasma
# [3] = Apparent permeability across apical to basolateral side of human Caco2 cells at 10 uM; assay type: ADME, cell-based; conditions: Caco-2
# [4] = Half life in Beagle dog at 2 mg/kg, iv; assay type: ADME, organism-based, Canis lupus familiaris; parameters: dose 2 mg/kg, route intravenous; conditions: in vivo
# Procedure, shortened: (§1)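 Single-dose PK in C57BL6 mice, Han Wistar rats and beagle dogs. Intravenous 2 mg/kg in 5% DMSO/95% (hydroxypropyl)-β-cyclodextrin. Oral dosing as a suspension in aqueous 0.1% (w/v) pluronic F127, at 5 mg/kg for mouse and rat and 13 mg/kg for dog. Dose volume 5 mL/kg for rodents and 2 mL/kg for dog.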
# [5] = Half life in C57BL6 mouse at 2 mg/kg, iv; assay type: ADME, organism-based; parameters: dose 2 mg/kg, route intravenous; conditions: in vivo
# Procedure, shortened: as §1
# [6] = Cmax in Han Wistar rat at 5 mg/kg; assay type: ADME, organism-based; parameters: dose 5 mg/kg; conditions: in vivo
# [7] = AUC (0 to 6 hrs) in C57BL6 mouse at 30 mg/kg; assay type: ADME, organism-based; parameters: time < 6 hr, dose 30 mg/kg; conditions: plasma
# [8] = Drug excretion in bile-duct cannulated Han Wistar rat bile; assay type: ADME; conditions: in vivo
# [9] = Oral bioavailability in Han Wistar rat at 5 mg/kg; assay type: ADME, organism-based; conditions: in vivo
# Procedure, shortened: (§2)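 IV dose 2 mg/kg in 5% DMSO/95% (hydroxypropyl)-β-cyclodextrin; oral dose given as suspension in aqueous 0.1% pluronic F127, 5 mg/kg for mouse and rat, 13 mg/kg for dog. Dose volumes 5 mL/kg (mouse, rat) and 2 mL/kg (dog). Animals were C57BL6 mice, Han Wistar rats and beagle dogs.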
# [10] = AUC (0 to 24 hrs) in Beagle dog at 5 mg/kg; assay type: ADME, organism-based, Canis lupus familiaris; parameters: time < 24 hr, dose 5 mg/kg; conditions: plasma
# [11] = Half life in C57BL6 mouse at 5 mg/kg, po; assay type: ADME, organism-based; parameters: dose 5 mg/kg, route oral; conditions: in vivo
# Procedure, shortened: as §1
# [12] = Plasma clearance in Han Wistar rat at 2 mg/kg, iv and 5 mg/kg, po; assay type: ADME, organism-based
# Procedure, shortened: as §2
# [13] = Intrinsic clearance in dog hepatocytes assessed per million cells; assay type: ADME, cell-based, Canis lupus familiaris, Hepatocyte; conditions: read-out: CLH
# [14] = Cmax in Beagle dog at 50 mg/kg; assay type: ADME, organism-based, Canis lupus familiaris; parameters: dose 50 mg/kg; conditions: in vivo
# [15] = Half life in Han Wistar rat at 2 mg/kg, iv; assay type: ADME, organism-based; parameters: dose 2 mg/kg, route intravenous; conditions: in vivo
# Procedure, shortened: as §1
# [16] = AUC (0 to 24 hrs) in Han Wistar rat at 100 mg/kg; assay type: ADME, organism-based; parameters: time < 24 hr, dose 100 mg/kg; conditions: plasma
# [17] = Plasma clearance in C57BL6 mouse at 2 mg/kg, iv and 5 mg/kg, po; assay type: ADME, organism-based
# Procedure, shortened: as §2
# [18] = Volume of distribution at steady state in Han Wistar rat at 2 mg/kg, iv and 5 mg/kg, po; assay type: ADME, organism-based; conditions: in vivo, read-out: Vdss
# Procedure, shortened: as §2
# [19] = Cmax in Beagle dog at 1 mg/kg; assay type: ADME, organism-based, Canis lupus familiaris; parameters: dose 1 mg/kg; conditions: in vivo
# [20] = Cmax in Beagle dog at 5 mg/kg; assay type: ADME, organism-based, Canis lupus familiaris; parameters: dose 5 mg/kg; conditions: in vivo
# [21] = AUC (0 to 12 hrs) in C57BL6 mouse at 100 mg/kg; assay type: ADME, organism-based; parameters: time < 12 hr, dose 100 mg/kg; conditions: plasma
# [22] = Volume of distribution at steady state in C57BL6 mouse at 2 mg/kg, iv and 5 mg/kg, po; assay type: ADME, organism-based; conditions: in vivo, read-out: Vdss
# Procedure, shortened: as §2
# [23] = AUC (0 to 24 hrs) in Beagle dog at 1 mg/kg; assay type: ADME, organism-based, Canis lupus familiaris; parameters: time < 24 hr, dose 1 mg/kg; conditions: plasma
# [24] = Intrinsic clearance in rat hepatocytes assessed per million cells; assay type: ADME, cell-based, Hepatocyte; conditions: read-out: CLH
# [25] = AUC (0 to 24 hrs) in Han Wistar rat at 5 mg/kg; assay type: ADME, organism-based; parameters: time < 24 hr, dose 5 mg/kg; conditions: plasma
# [26] = Cmax in C57BL6 mouse at 30 mg/kg; assay type: ADME, organism-based; parameters: dose 30 mg/kg; conditions: in vivo
# [27] = Half life in Han Wistar rat at 5 mg/kg, po; assay type: ADME, organism-based; parameters: dose 5 mg/kg, route oral; conditions: in vivo
# Procedure, shortened: as §1
# [28] = Cmax in Beagle dog at 10 mg/kg; assay type: ADME, organism-based, Canis lupus familiaris; parameters: dose 10 mg/kg; conditions: in vivo
# [29] = Half life in Beagle dog at 13 mg/kg, po; assay type: ADME, organism-based, Canis lupus familiaris; parameters: dose 13 mg/kg, route oral; conditions: in vivo
# Procedure, shortened: as §1
# [30] = AUC (0 to 12 hrs) in C57BL6 mouse at 5 mg/kg; assay type: ADME, organism-based; parameters: time < 12 hr, dose 5 mg/kg; conditions: plasma
# [31] = Cmax in C57BL6 mouse at 100 mg/kg; assay type: ADME, organism-based; parameters: dose 100 mg/kg; conditions: in vivo
# [32] = Oral bioavailability in Beagle dog at 13 mg/kg; assay type: ADME, organism-based, Canis lupus familiaris; conditions: in vivo
# Procedure, shortened: as §1
# [33] = Cmax in C57BL6 mouse at 5 mg/kg; assay type: ADME, organism-based; parameters: dose 5 mg/kg; conditions: in vivo
# [34] = Intrinsic clearance in mouse hepatocytes assessed per million cells; assay type: ADME, cell-based, Hepatocyte; conditions: read-out: CLH
# [35] = Drug excretion in bile-duct cannulated Han Wistar rat urine; assay type: ADME; conditions: in vivo
# [36] = AUC (0 to 24 hrs) in Beagle dog at 10 mg/kg; assay type: ADME, organism-based, Canis lupus familiaris; parameters: time < 24 hr, dose 10 mg/kg; conditions: plasma
# [37] = Volume of distribution at steady state in Beagle dog at 2 mg/kg, iv and 13 mg/kg, po; assay type: ADME, organism-based, Canis lupus familiaris; conditions: in vivo, read-out: Vdss
# Procedure, shortened: as §2
# [38] = Oral bioavailability in C57BL6 mouse at 5 mg/kg; assay type: ADME, organism-based; conditions: in vivo
# Procedure, shortened: as §2
# [39] = Plasma clearance in Beagle dog at 2 mg/kg, iv and […] mg/kg, po; assay type: ADME, organism-based, Canis lupus familiaris
# [40] = Hydrolytic stability of the compound at pH 1 to 10; assay type: physicochemical; conditions: buffer
smiles,measurement,setting,value
C[C@@H]1CN(C(=O)OC(C)(C)C)CCN1c1ncc(OCc2ccc(-n3cnnn3)cc2)cn1,logD,physchem; octanol/phosphate buffer,> 4.3
C[C@@H]1CN(C(=O)OC(C)(C)C)CCN1c1ncc(OCc2ccc(S(C)(=O)=O)cc2F)cn1,logD,physchem; octanol/phosphate buffer,3.7
C[C@@H]1CN(C(=O)OC(C)(C)C)CCN1c1ncc(OCc2ccc(S(C)(=O)=O)cc2C#N)cn1,logD,physchem; octanol/phosphate buffer,3.3
C[C@@H]1CN(C(=O)OC(C)(C)C)CCN1c1ncc(OCc2ccc(S(C)(=O)=O)cn2)cn1,logD,physchem; octanol/water,3
CC(C)(C)OC(=O)N1CCN(c2ncc(OCc3ccncc3)cn2)CC1,logD,physchem; octanol/phosphate buffer,3.4
Cc1cc(COc2cnc(N3CCN(C(=O)OC(C)(C)C)CC3)nc2)ccn1,logD,physchem; octanol/phosphate buffer,3.7
Cc1cnccc1COc1cnc(N2CCN(C(=O)OC(C)(C)C)CC2)nc1,logD,physchem; octanol/water,3.8
COc1cnccc1COc1cnc(N2CCN(C(=O)OC(C)(C)C)CC2)nc1,logD,physchem; octanol/phosphate buffer,3.8
CC(C)(C)OC(=O)N1CCN(c2ncc(OCc3ccncc3F)cn2)CC1,logD,physchem; octanol/phosphate buffer,3.6
CC(C)(C)OC(=O)N1CCN(c2ncc(OCc3ccncc3C#N)cn2)CC1,logD,physchem; octanol/phosphate buffer,2.8
Cc1cnccc1COc1cnc(N2CCN(C(=O)OC(C)(C)C)C[C@H]2C)nc1,logD,physchem; octanol/phosphate buffer,3.8
C[C@@H]1CN(C(=O)OCC(F)(F)F)CCN1c1ncc(OCc2ccncc2C#N)cn1,logD,physchem; octanol/phosphate buffer,3
C[C@@H]1CN(c2ncc(F)cn2)CCN1c1ncc(OCc2ccncc2C#N)cn1,logD,physchem; octanol/phosphate buffer,3.4
CC(C)c1nc(N2CCN(c3ncc(OCc4ccncc4C#N)cn3)[C@H](C)C2)no1,Cmax,[1],6300 nM
same,AUC(0-t) at 24 h,[2],119 µM·h
same,Papp A→B at 10 µM,[3],85 ×10⁻⁶ cm/s
same,half-life,[4],11 h
same,half-life,[5],1 h
same,Cmax,[6],700 nM
same,AUC(0-t) at 6 h,[7],6.4 µM·h
same,Drug excretion,[8],Active
same,bioavailability,[9],29%
same,AUC(0-t) at 24 h,[10],14 µM·h
same,half-life,[11],1 h
same,clearance,[12],28 mL/min/kg
same,hepatocyte CLint,[13],5.6 µL/min/1e6 cells
same,Cmax,[14],10000 nM
same,logD,physchem; octanol/phosphate buffer,3.3
same,half-life,[15],3 h
same,AUC(0-t) at 24 h,[16],97 µM·h
same,clearance,[17],49 mL/min/kg
same,Vd,[18],5.1 L/kg
same,Cmax,[19],600 nM
same,Cmax,[20],2500 nM
same,AUC(0-t) at 12 h,[21],42 µM·h
same,Vd,[22],2.4 L/kg
same,AUC(0-t) at 24 h,[23],4 µM·h
same,hepatocyte CLint,[24],29 µL/min/1e6 cells
same,AUC(0-t) at 24 h,[25],2.7 µM·h
same,Cmax,[26],3500 nM
same,half-life,[27],6 h
same,Cmax,[28],1300 nM
same,half-life,[29],5 h
same,AUC(0-t) at 12 h,[30],0.7 µM·h
same,Cmax,[31],14000 nM
same,bioavailability,[32],24%
same,Cmax,[33],400 nM
same,hepatocyte CLint,[34],67 µL/min/1e6 cells
same,Drug excretion,[35],Active
same,AUC(0-t) at 24 h,[36],11 µM·h
same,Vd,[37],4.1 L/kg
same,bioavailability,[38],22%
same,clearance,[39],3.6 mL/min/kg
same,Stability,[40],Stable
C[C@@H]1CN(c2noc(C3CC3)n2)CCN1c1ncc(OCc2ccncc2C#N)cn1,logD,physchem; octanol/phosphate buffer,3.1
C[C@@H]1CN(c2noc(C(F)(F)F)n2)CCN1c1ncc(OCc2ccncc2C#N)cn1,logD,physchem; octanol/phosphate buffer,4
C[C@@H]1CN(c2noc(C(F)F)n2)CCN1c1ncc(OCc2ccncc2C#N)cn1,logD,physchem; octanol/water,2.9
C[C@@H]1CN(c2nc(C3CC3)no2)CCN1c1ncc(OCc2ccncc2C#N)cn1,logD,physchem; octanol/phosphate buffer,3.5
C[C@@H]1CN(c2nc(C(F)(F)F)no2)CCN1c1ncc(OCc2ccncc2C#N)cn1,logD,physchem; octanol/water,3.1
